Experimental data: ChEMBL document CHEMBL2424583, “Structure-activity relationship and in vitro and in vivo evaluation of the potent cytotoxic anti-microtubule agent N-(4-methoxyphenyl)-N,2,6-trimethyl-6,7-dihydro-5H-cyclopenta[d]pyrimidin-4-aminium chloride and its analogues as antitumor agents” (J Med Chem, 2013)
The source made the active and inactive calls. The rule behind the calls is not given here.

Key:
[1] = Relative resistance, ratio of IC50 for beta3 tubulin overexpressed in human HeLa cells to IC50 for human HeLa cells
In short: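 SRB antiproliferative assay on isogenic pairs: parental SK-OV-3 vs Pgp-overexpressing SK-OV-3 MDR-M6-6, and parental HeLa vs βIII-tubulin-transfected HeLa. IC50 is the mean ± SD of at least three independent experiments. Relative resistance (Rr) is the IC50 of the transduced line divided by the IC50 of the parental line.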

MDA-MB-231 [2] = test: Antitumor activity against human MDA-MB-231 cells xenografted in athymic nude mouse assessed as tumor log cell kill at 75 mg/kg, ip qd administered every other day started on day 14 for 5 days followed by compound readministration on day 27; assay type: functional; conditions: route intraperitoneal
In short: (§1)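 Female athymic nude mice were implanted sc with an MDA-MB-231T tumour fragment, and tumours were staged to about 125 mg. Drug was given ip in 10% DMSO in saline/Tween 80, with courses starting day 14 and repeated from day 27. There were 8 animals per treated group and 16 controls. Read-outs were body weight, deaths, median tumour mass as T/C, days to a predetermined size as T-C/C, and net log cell kill.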

MDA-MB-231 [3] = test: Antitumor activity against human MDA-MB-231 cells xenografted in athymic nude mouse assessed as net tumor log cell kill at 75 mg/kg, ip qd administered on day 14 for 5 days followed by compound readministration on day 27; assay type: functional; conditions: route intraperitoneal; in short: as §1
MDA-MB-231 [4] = test: Antitumor activity against human MDA-MB-231 cells xenografted in athymic nude mouse assessed as net tumor log cell kill at 50 mg/kg, ip qd administered on day 14 for 5 days followed by compound readministration on day 27; assay type: functional; conditions: route intraperitoneal; in short: as §1
Mus musculus [5] = test: Toxicity in athymic nude mouse xenografted in human MDA-MB-231 cells assessed as mortality at 50 mg/kg, ip bid administered every other day started on day 14 followed by compound readministration every other day started on day 27; assay type: organism-based; set-up: dose 50 mg/kg, route intraperitoneal; conditions: in vivo; in short: as §1
Mus musculus [6] = test: Toxicity in athymic nude mouse xenografted in human MDA-MB-231 cells assessed as mortality at 75 mg/kg, ip qd administered every other day started on day 14 for 5 days followed by compound readministration on day 27; assay type: organism-based; set-up: dose 75 mg/kg, route intraperitoneal; conditions: in vivo, 120 h; in short: as §1
Mus musculus [7] = test: Toxicity in athymic nude mouse xenografted in human MDA-MB-231 cells assessed as mortality at 75 mg/kg, ip qd administered on day 14 for 5 days followed by compound readministration on day 27; assay type: organism-based; set-up: dose 75 mg/kg, route intraperitoneal; conditions: in vivo, 120 h; in short: as §1
Mus musculus [8] = test: Toxicity in athymic nude mouse xenografted in human MDA-MB-231 cells assessed as mortality at 50 mg/kg, ip qd administered on day 14 for 5 days followed by compound readministration on day 27; assay type: organism-based; set-up: dose 50 mg/kg, route intraperitoneal; conditions: in vivo, 120 h; in short: as §1
MDA-MB-231 [9] = test: Antitumor activity against human MDA-MB-231 cells xenografted in athymic nude mouse assessed as delay in tumor growth at 50 mg/kg, ip bid administered every other day started on day 14 followed by compound readministration every other day started on day 27 measured on day 31 relative to control; assay type: functional; conditions: route intraperitoneal
In short: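 MDA-MB-231T tumor fragments implanted sc in female athymic nude mice and staged to about 125 mg. Dosing was ip in 10% DMSO in saline/Tween 80, with courses starting day 14 and again day 27. Groups had 8 treated animals and 16 controls. Growth delay (T-C/C) is the median days for treated vs control tumors to reach a predetermined size, normalized to control, as %.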

MDA-MB-231 [10] = test: Antitumor activity against human MDA-MB-231 cells xenografted in athymic nude mouse assessed as delay in tumor growth at 75 mg/kg, ip qd administered on day 14 for 5 days followed by compound readministration on day 27 measured on day 31 relative to control; assay type: functional; conditions: route intraperitoneal; in short: as §1
MDA-MB-231 [11] = test: Antitumor activity against human MDA-MB-231 cells xenografted in athymic nude mouse assessed as tumor growth inhibition at 50 mg/kg, ip bid administered every other day started on day 14 followed by compound readministration every other day started on day 27 measured on day 31 relative to control; assay type: functional; conditions: route intraperitoneal; in short: as §1
MDA-MB-231 [12] = test: Antitumor activity against human MDA-MB-231 cells xenografted in athymic nude mouse assessed as tumor growth inhibition at 75 mg/kg, ip qd administered every other day started on day 14 for 5 days followed by compound readministration on day 27 measured on day 31 relative to control; assay type: functional; conditions: route intraperitoneal; in short: as §1
MDA-MB-231 [13] = test: Antitumor activity against human MDA-MB-231 cells xenografted in athymic nude mouse assessed as tumor growth inhibition at 75 mg/kg, ip qd administered on day 14 for 5 days followed by compound readministration on day 27 measured on day 31 relative to control; assay type: functional; conditions: route intraperitoneal; in short: as §1
MDA-MB-231 [14] = test: Antitumor activity against human MDA-MB-231 cells xenografted in athymic nude mouse assessed as tumor growth inhibition at 50 mg/kg, ip qd administered on day 14 for 5 days followed by compound readministration on day 27 measured on day 31 relative to control; assay type: functional; conditions: route intraperitoneal; in short: as §1
MDA-MB-231 [15] = test: Antitumor activity against human MDA-MB-231 cells xenografted in athymic nude mouse assessed as tumor free state at 50 mg/kg, ip bid administered every other day started on day 14 followed by compound readministration every other day started on day 27 measured on day 41; assay type: functional, organism-based; set-up: dose 50 mg/kg
In short: (§2)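 Female athymic nude mice carried sc MDA-MB-231T tumor fragments staged to about 125 mg. Compound was given ip as a solution in 10% DMSO in saline/Tween 80, with courses beginning day 14 and repeated from day 27. Groups had 8 animals, with 16 vehicle controls. Animals were scored as tumor-free on day 41.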

MDA-MB-231 [16] = test: Antitumor activity against human MDA-MB-231 cells xenografted in athymic nude mouse assessed as tumor free state at 75 mg/kg, ip qd administered every other day started on day 14 for 5 days followed by compound readministration on day 27 measured on day 41; assay type: functional, organism-based; set-up: dose 75 mg/kg; in short: as §2
CAKI-1 = test: Cytotoxicity against human CAKI-1 cells assessed as growth inhibition after 48 hrs by SRB assay; assay type: functional; conditions: CAKI-1, 48 h
HeLa = test: Antiproliferative activity against human HeLa cells after 48 hrs by SRB assay; assay type: functional, cell-based
In short: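 Isogenic pairs: parental SK-OV-3 alongside its Pgp-overexpressing subline MDR-M6-6, and parental HeLa alongside βIII-tubulin-transfected HeLa. Antiproliferative IC50 measured by sulforhodamine B assay, averaged from at least three independent experiments ± SD. Relative resistance is the transduced-line IC50 divided by the parental-line IC50.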

MDA-MB-435 = test: Cytotoxicity against human MDA-MB-435 cells assessed as growth inhibition after 48 hrs by SRB assay; assay type: functional, cell-based; conditions: MDA-MB-435, 48 h

Compound | Ratio IC50 [1] | LCK (MDA-MB-231 [2]) | LCK (MDA-MB-231 [3]) | LCK (MDA-MB-231 [4]) | Activity (Mus musculus [5]) | Activity (Mus musculus [6]) | Activity (Mus musculus [7]) | Activity (Mus musculus [8]) | Activity (MDA-MB-231 [9]) [%] | Activity (MDA-MB-231 [10]) [%] | T/C (MDA-MB-231 [11]) [%] | T/C (MDA-MB-231 [12]) [%] | T/C (MDA-MB-231 [13]) [%] | T/C (MDA-MB-231 [14]) [%] | Activity (MDA-MB-231 [15]) | Activity (MDA-MB-231 [16]) | GI50 (CAKI-1) [nM] | IC50 (HeLa) [nM] | IC50 (MDA-MB-435) [nM]
COc1ccc(N(C)c2nc(C)nc3c2CC(C)C3)cc1.Cl (racemic) | 0.6 | – | – | – | – | – | – | – | – | – | – | – | – | – | – | – | – | – | –
COc1ccc(N(C)c2nc(C)nc3c2CCC3)cc1.Cl | – | -1.5 | -1.1 | -1.4 | Non-toxic | Non-toxic | Non-toxic | Non-toxic | 32 | 40 | 25 | 19 | 17 | 20 | Active | Active | < 10 | 9.3 | 7
